Assay results taken from ChEMBL document CHEMBL2074476, “Contribution of organic anion transporting polypeptide OATP-C to hepatic elimination of the opioid pentapeptide analogue [D-Ala2, D-Leu5]-enkephalin” (J Pharm Pharmacol, 2003).
Each block holds one molecule with its values, some of them ahead of it. Where a SMILES comes first, the peptide text is derived from it. [ ]: non-standard residue; d: D form.

Columns and labels:
[1] = target: T1, Solute carrier organic anion transporter family member 1B1 (OATP1B1) (Homo sapiens, UniProt Q9Y6L6); experiment: in vitro; conditions: xenopus laevis, Xenopus laevis oocytes, probe E1S (0.004 uM)
T1 sequence (Q9Y6L6 whole entry): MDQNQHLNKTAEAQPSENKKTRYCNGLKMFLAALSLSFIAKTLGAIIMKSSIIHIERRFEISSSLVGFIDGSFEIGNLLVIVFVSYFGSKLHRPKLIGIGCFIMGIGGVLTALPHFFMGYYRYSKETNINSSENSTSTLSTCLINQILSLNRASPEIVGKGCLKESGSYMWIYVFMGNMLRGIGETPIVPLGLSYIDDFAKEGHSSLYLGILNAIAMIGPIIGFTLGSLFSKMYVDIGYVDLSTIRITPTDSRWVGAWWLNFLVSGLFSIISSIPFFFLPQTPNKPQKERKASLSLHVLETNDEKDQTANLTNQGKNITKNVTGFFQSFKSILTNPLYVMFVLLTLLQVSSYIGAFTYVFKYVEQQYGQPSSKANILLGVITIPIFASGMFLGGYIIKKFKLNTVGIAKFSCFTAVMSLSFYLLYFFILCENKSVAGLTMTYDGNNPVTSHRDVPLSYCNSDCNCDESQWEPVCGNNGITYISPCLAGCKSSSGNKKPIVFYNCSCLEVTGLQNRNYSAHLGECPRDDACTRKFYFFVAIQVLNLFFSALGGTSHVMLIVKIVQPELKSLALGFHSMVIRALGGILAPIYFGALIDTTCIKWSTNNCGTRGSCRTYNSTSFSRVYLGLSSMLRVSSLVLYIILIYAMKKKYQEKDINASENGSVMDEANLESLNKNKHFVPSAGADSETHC

[2] = target: T1, Solute carrier organic anion transporter family member 1B1 (OATP1B1); experiment: TP_TRANSPORTER: inhibition of E1S uptake (E1S: 0.004 uM, des-tyrosine DADLE: 1000 uM) in Xenopus laevis oocytes; assay type: functional, cell-based, Oocyte; set-up: scale not given: the % may be the effect or the level left; conditions: probe E1S (0.004 uM), read-out: Activity
How it was run: (§1)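 Oocytes injected with OATP-C cRNA (25 ng), cultured 3 days in modified Barth's solution, then incubated 30 min at 25 °C in medium 1 (pH 7.4) with [3H]estrone-3-sulfate (4 nM) plus or minus inhibitor. OATP-C-specific uptake = total minus water-injected oocyte uptake, expressed as percent of control; mean ± s.e.m., n = 5–10.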

[3] = target: T2, Solute carrier organic anion transporter family member 1B1 (Homo sapiens, UniProt Q9Y6L6); experiment: TP_TRANSPORTER: uptake of [D-Pen2,D-Pen5]-enkephalin at a concentration of 0.02 u M in Xenopus laevis oocytes; assay type: functional, cell-based; conditions: oocyte, 0.02 µM
T2 sequence (Q9Y6L6 whole entry): T1 sequence (Q9Y6L6 whole entry)
How it was run: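 OATP-C cRNA- or water-injected oocytes incubated 60 min at 25 °C in medium 1 (pH 7.4) with [3H]DPDPE (20 nM). Washed with ice-cold buffer, solubilized in 5% SDS, radioactivity counted. Uptake given as cell-to-medium ratio (uptake amount divided by medium concentration); mean ± s.e.m., n = 5–10.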

[4] = target: T2, Solute carrier organic anion transporter family member 1B1; experiment: TP_TRANSPORTER: inhibition of E1S uptake (E1S: 0.004 uM, Ala4: 5000 uM) in Xenopus laevis oocytes; assay type: functional, cell-based; conditions: oocyte
How it was run: as §1

[5] = target: T1, Solute carrier organic anion transporter family member 1B1 (OATP1B1); experiment: TP_TRANSPORTER: inhibition of DPDPE uptake (DPDPE: 0.02 uM) in Xenopus laevis oocytes; assay type: functional, cell-based, Oocyte; set-up: scale not given: the % may be the effect or the level left; conditions: probe DPDPE (0.02 uM)
[6] = target: T1, Solute carrier organic anion transporter family member 1B1 (OATP1B1); experiment: TP_TRANSPORTER: inhibition of E1S uptake (E1S: 0.004 uM, Ala5: 5000 uM) in Xenopus laevis oocytes; assay type: functional, cell-based, Oocyte; set-up: scale not given: the % may be the effect or the level left; conditions: probe E1S (0.004 uM), read-out: Activity
How it was run: as §1

[7] = target: T2, Solute carrier organic anion transporter family member 1B1; experiment: TP_TRANSPORTER: inhibition of E1S uptake (E1S: 0.004 uM, Carnitine: 50 uM) in Xenopus laevis oocytes; assay type: functional, cell-based; conditions: oocyte
How it was run: as §1

[8] = target: T1, Solute carrier organic anion transporter family member 1B1 (OATP1B1); experiment: TP_TRANSPORTER: inhibition of E1S uptake (E1S: 0.004 uM, DADLE: 1000 uM) in Xenopus laevis oocytes; assay type: functional, cell-based, Oocyte; set-up: scale not given: the % may be the effect or the level left; conditions: probe E1S (0.004 uM), read-out: Activity
How it was run: as §1

[9] = target: T1, Solute carrier organic anion transporter family member 1B1 (OATP1B1); experiment: TP_TRANSPORTER: inhibition of E1S uptake (E1S: 0.004 uM, Quinidine: 500 uM) in Xenopus laevis oocytes; assay type: functional, cell-based, Oocyte; set-up: scale not given: the % may be the effect or the level left; conditions: probe E1S (0.004 uM), read-out: Activity
How it was run: as §1

[10] = target: T2, Solute carrier organic anion transporter family member 1B1; experiment: TP_TRANSPORTER: inhibition of E1S uptake (E1S: 0.004 uM, PAH: 500 uM) in Xenopus laevis oocytes; assay type: functional, cell-based; conditions: oocyte
How it was run: as §1

[11] = target: T1, Solute carrier organic anion transporter family member 1B1 (OATP1B1); experiment: TP_TRANSPORTER: inhibition of E1S uptake (E1S: 0.004 uM, BSP: 50 uM) in Xenopus laevis oocytes; assay type: functional, cell-based, Oocyte; set-up: scale not given: the % may be the effect or the level left; conditions: probe E1S (0.004 uM), read-out: Activity
How it was run: as §1

[12] = target: T2, Solute carrier organic anion transporter family member 1B1; experiment: TP_TRANSPORTER: inhibition of E1S uptake (E1S: 0.004 uM, Gly4: 5000 uM) in Xenopus laevis oocytes; assay type: functional, cell-based; conditions: oocyte
How it was run: as §1

[13] = target: T1, Solute carrier organic anion transporter family member 1B1 (OATP1B1); experiment: TP_TRANSPORTER: inhibition of E1S uptake (E1S: 0.004 uM, YGG: 1000 uM) in Xenopus laevis oocytes; assay type: functional, cell-based, Oocyte; set-up: scale not given: the % may be the effect or the level left; conditions: probe E1S (0.004 uM), read-out: Activity
How it was run: as §1

[14] = target: T2, Solute carrier organic anion transporter family member 1B1; experiment: TP_TRANSPORTER: inhibition of E1S uptake (E1S: 0.004 uM, CCK-8: 100 uM) in Xenopus laevis oocytes; assay type: functional, cell-based; set-up: scale not given: the % may be the effect or the level left; conditions: oocyte
How it was run: as §1

[15] = target: T2, Solute carrier organic anion transporter family member 1B1; experiment: TP_TRANSPORTER: inhibition of E1S uptake (E1S: 0.004 uM, YdAG: 1000 uM) in Xenopus laevis oocytes; assay type: functional, cell-based; conditions: oocyte
How it was run: as §1

Compound: CC(C)C[C@H](NC(=O)[C@H](Cc1ccccc1)NC(=O)CNC(=O)CNC(=O)[C@@H](N)Cc1ccc(O)cc1)C(=O)O [ENKEPHALIN]
- activity at 1000 µM [1]: 26.8%

Compound: CC(C)C[C@@H](NC(=O)[C@H](Cc1ccccc1)NC(=O)CNC(=O)[C@@H](C)N)C(=O)O
- activity at 1000 µM [2]: 62.5%

Compound: CC1(C)SSC(C)(C)[C@@H](NC(=O)[C@@H](N)Cc2ccc(O)cc2)C(=O)NCC(=O)N[C@@H](Cc2ccccc2)C(=O)N[C@H]1C(=O)O
- Activity [3]: substrate [+]

- Activity [4]: is not an inhibitor [-]
Compound: C[C@H](N)C(=O)N[C@@H](C)C(=O)N[C@@H](C)C(=O)N[C@@H](C)C(=O)O (H-AAAA-OH)

- Activity [5]: 50%
Compound: C[C@]12CC[C@@H]3c4ccc(OS(=O)(=O)O)cc4CC[C@H]3[C@@H]1CCC2=O [ESTRONE SULFURIC ACID]

- activity at 5000 µM [6]: 86.3%
Compound: C[C@H](N)C(=O)N[C@@H](C)C(=O)N[C@@H](C)C(=O)N[C@@H](C)C(=O)N[C@@H](C)C(=O)O

- Activity [7]: is not an inhibitor [-]
Compound: C[N+](C)(C)CC(O)CC(=O)[O-] (stereo unspecified) [CARNITINE]

Compound: CC(C)C[C@@H](NC(=O)[C@H](Cc1ccccc1)NC(=O)CNC(=O)[C@@H](C)NC(=O)[C@@H](N)Cc1ccc(O)cc1)C(=O)O [DADLE]
- activity at 1000 µM [8]: 35.4%

- activity at 500 µM [9]: 81%
Compound: C=C[C@H]1C[N@@]2CC[C@H]1C[C@@H]2[C@@H](O)c1ccnc2ccc(OC)cc12 [QUINIDINE]

- Activity [10]: is not an inhibitor [-]
Compound: Nc1ccc(C(=O)NCC(=O)O)cc1 [AMINOHIPPURIC ACID]

Compound: O=C1OC(c2ccc(O)c(S(=O)(=O)O)c2)(c2ccc(O)c(S(=O)(=O)O)c2)c2c(Br)c(Br)c(Br)c(Br)c21 [SULFOBROMOPHTHALEIN SODIUM]
- Activity [5]: 25%
- activity at 50 µM [11]: 8%

- Activity [12]: is not an inhibitor [-]
Compound: NCC(=O)NCC(=O)NCC(=O)NCC(=O)O (H-GGGG-OH)

Compound: N[C@@H](Cc1ccc(O)cc1)C(=O)NCC(=O)NCC(=O)O (H-Tyr-Gly-Gly-OH)
- activity at 1000 µM [13]: 77.2%

Compound: CSCC[C@H](NC(=O)[C@H](Cc1ccc(OS(=O)(=O)O)cc1)NC(=O)[C@@H](N)CC(=O)O)C(=O)NCC(=O)N[C@@H](Cc1c[nH]c2ccccc12)C(=O)N[C@@H](CCSC)C(=O)N[C@@H](CC(=O)O)C(=O)N[C@@H](Cc1ccccc1)C(N)=O [SINCALIDE]
- Activity [14]: 9.1%

Compound: C[C@@H](NC(=O)[C@@H](N)Cc1ccc(O)cc1)C(=O)NCC(=O)O (H-Tyr-[dA]-Gly-OH)
- Activity [15]: is not an inhibitor [-]
